Assay results taken from ChEMBL document CHEMBL1143833, “Concentration-dependent synergy and antagonism within a triple antifungal drug combination against Aspergillus species: analysis by a new response surface model” (Antimicrob Agents Chemother, 2007).
Values after ≈ are worked out from the molar mass of the structure shown.

Legend:
Assay type in all cases: functional, organism-based
Aspergillus fumigatus = test: Antifungal activity against Aspergillus fumigatus by broth microdilution method
Procedure, shortened: (§1)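 RPMI 1640 with L-glutamine, no bicarbonate, buffered to pH 7.0 with 0.165 M MOPS. Conidial inoculum added to thawed plates. Incubated 48 h at 37°C, 95% humidity, plates unstacked. MIC taken as the lowest concentration with no visible growth. Growth also read at OD405 against conidium-free backgrounds, expressed as % of drug-free control. Run three times on separate days.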

Aspergillus terreus = test: Antifungal activity against Aspergillus terreus by broth microdilution method; settings: for EC50: pooled result: one value given for 3 cell lines, strains, targets or settings; procedure, shortened: as §1
Aspergillus flavus = test: Antifungal activity against Aspergillus flavus by broth microdilution method; procedure, shortened: as §1

| SMILES | MIC (Aspergillus fumigatus) | MIC (Aspergillus terreus) | EC50 (Aspergillus terreus) | MIC (Aspergillus flavus) |
| --- | --- | --- | --- | --- |
| C[C@@H]1[C@H](O)[C@@H](C)/C=C/C=C/C=C/C=C/C=C/C=C/C=C/[C@H](O[C@@H]2O[C@H](C)[C@@H](O)[C@H](N)[C@@H]2O)C[C@@H]2O[C@](O)(C[C@@H](O)C[C@@H](O)[C@H](O)CC[C@@H](O)C[C@@H](O)CC(=O)O[C@H]1C)C[C@H](O)[C@H]2C(=O)O [AMPHOTERICIN B] | 0.5 µg/mL (≈ 0.541 µM) | 0.5 µg/mL (≈ 0.541 µM) | 0.44 µg/mL (≈ 0.476 µM) | 0.5 µg/mL (≈ 0.541 µM) |
| CC[C@H](C)C[C@H](C)CCCCCCCCC(=O)N[C@H]1C[C@@H](O)[C@@H](NCCN)NC(=O)[C@@H]2[C@@H](O)CCN2C(=O)[C@H]([C@H](O)CCN)NC(=O)[C@H]([C@H](O)[C@@H](O)c2ccc(O)cc2)NC(=O)[C@@H]2C[C@@H](O)CN2C(=O)[C@H]([C@@H](C)O)NC1=O [CASPOFUNGIN] | > 128 µg/mL | > 128 µg/mL | 95.5 µg/mL (≈ 87.4 µM) | > 128 µg/mL |
| C[C@@H](c1ncncc1F)[C@](O)(Cn1cncn1)c1ccc(F)cc1F [VORICONAZOLE] | 0.25 µg/mL (≈ 0.716 µM) | 0.25 µg/mL (≈ 0.716 µM) | 0.23 µg/mL (≈ 0.658 µM) | 0.25 µg/mL (≈ 0.716 µM) |
